Experimental data reported in ChEMBL document CHEMBL1914326, “Synthesis and anticonvulsant properties of new acetamide derivatives of phthalimide, and its saturated cyclohexane and norbornene analogs” (Eur J Med Chem, 2011).
Calls of active or inactive are those of the source. The rule behind the calls is not given here.

How the values were obtained:
Mus musculus [1] = assay: Anticonvulsant activity in CF1 albino mouse assessed as protection against maximal electroshock at 300 mg/kg, ip after 4 hrs; assay type: functional, organism-based; set-up: dose 300 mg/kg
Procedure, shortened: (§1)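 Male albino CF-1 mice in groups of eight received i.p. doses of 30, 100 and 300 mg/kg, suspended in 0.5% methylcellulose/water. Maximal electroshock seizures were tested at 0.5 and 4 h, with one additional 0.25 h reading at 100 mg/kg. The minimum dose giving protection was recorded. A dash means no activity at 300 mg/kg.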

Mus musculus [2] = assay: Neurotoxicity in CF1 albino mouse assessed as motor impairment at 300 mg/kg, ip after 4 hrs by rotarod test; assay type: toxicity, organism-based; set-up: dose 300 mg/kg, route intraperitoneal; details: in vivo
Procedure, shortened: (§2)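 Acute neurotoxicity was scored on the minimal motor impairment rotorod test in male CF-1 mice. Animals in groups of eight were dosed i.p. at 30, 100 or 300 mg/kg in 0.5% methylcellulose/water and examined at 0.5 and 4 h. Untreated controls keep their balance on the rod for a prolonged time. The minimum dose causing impairment was recorded.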

Mus musculus [3] = assay: Anticonvulsant activity in CF1 albino mouse assessed as protection against maximal electroshock at 300 mg/kg, ip after 0.5 hrs; assay type: functional, organism-based; set-up: dose 300 mg/kg; procedure, shortened: as §1
Mus musculus [4] = assay: Anticonvulsant activity in CF1 albino mouse assessed as protection against subcutaneous pentylenetetrazole-induced seizures at 300 mg/kg, ip after 4 hrs; assay type: functional, organism-based; set-up: dose 300 mg/kg
Procedure, shortened: (§3)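 Male CF-1 mice in groups of eight were dosed i.p. at 30, 100 or 300 mg/kg in 0.5% methylcellulose/water. At 0.5 and 4 h, pentylenetetrazole 85 mg/kg (CD97 dose) was given s.c. This dose produces clonic seizures lasting at least 5 s. The minimum protective dose was recorded, with a top dose of 300 mg/kg.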

Mus musculus [5] = assay: Neurotoxicity in CF1 albino mouse assessed as motor impairment at 300 mg/kg, ip after 0.5 hrs by rotarod test; assay type: toxicity, organism-based; set-up: dose 300 mg/kg, route intraperitoneal; details: in vivo; procedure, shortened: as §2
Mus musculus [6] = assay: Anticonvulsant activity in CF1 albino mouse assessed as protection against subcutaneous pentylenetetrazole-induced seizures at 300 mg/kg, ip after 0.5 hrs; assay type: functional, organism-based; set-up: dose 300 mg/kg; procedure, shortened: as §3
Mus musculus [7] = assay: Anticonvulsant activity in ip dosed CF1 albino mouse assessed as protection against maximal electroshock after 4 hrs; assay type: functional; details: read-out: MED; procedure, shortened: as §1
Mus musculus [8] = assay: Neurotoxicity in ip dosed CF1 albino mouse assessed as minimum dose required to cause motor impairment after 0.5 hrs by rotarod test; assay type: toxicity, organism-based; details: in vivo; procedure, shortened: as §2
Mus musculus [9] = assay: Anticonvulsant activity in ip dosed CF1 albino mouse assessed as protection against subcutaneous pentylenetetrazole-induced after 4 hrs; assay type: functional; details: read-out: MED; procedure, shortened: as §3
Mus musculus [10] = assay: Anticonvulsant activity in ip dosed CF1 albino mouse assessed as protection against maximal electroshock after 0.5 hrs; assay type: functional; details: read-out: MED; procedure, shortened: as §1
Mus musculus [11] = assay: Anticonvulsant activity in ip dosed CF1 albino mouse assessed as protection against subcutaneous pentylenetetrazole-induced after 0.5 hrs; assay type: functional; details: read-out: MED; procedure, shortened: as §3
Rattus norvegicus [12] = assay: Anticonvulsant activity in Sprague-Dawley albino rat assessed as protection against maximal electroshock at 30 mg/kg, po after 0.5 hrs; assay type: functional
Procedure, shortened: (§4)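 Male Sprague-Dawley rats in groups of four received 30 mg/kg p.o. as a suspension in 0.5% methylcellulose/water. Maximal electroshock seizure protection was scored at 0.25, 0.5, 1, 2 and 4 h and reported as rats protected/rats tested.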

Rattus norvegicus [13] = assay: Anticonvulsant activity in Sprague-Dawley albino rat assessed as protection against maximal electroshock at 30 mg/kg, po after 0.25 hrs; assay type: functional; procedure, shortened: as §4
Rattus norvegicus [14] = assay: Anticonvulsant activity in Sprague-Dawley albino rat assessed as protection against maximal electroshock at 30 mg/kg, po after 4 hrs; assay type: functional; procedure, shortened: as §4
Rattus norvegicus [15] = assay: Anticonvulsant activity in Sprague-Dawley albino rat assessed as protection against maximal electroshock at 30 mg/kg, po after 2 hrs; assay type: functional; procedure, shortened: as §4
Rattus norvegicus [16] = assay: Neurotoxicity in Sprague-Dawley albino rat assessed as motor impairment at 30 mg/kg, po by rotarod test; assay type: toxicity, organism-based; set-up: dose 30 mg/kg, route oral; details: in vivo
Procedure, shortened: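 Male Sprague-Dawley rats in groups of four were given 30 mg/kg orally in 0.5% methylcellulose/water. Motor impairment was then assessed on the standardized minimal motor impairment rotorod test.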

Rattus norvegicus [17] = assay: Anticonvulsant activity in Sprague-Dawley albino rat assessed as protection against maximal electroshock at 30 mg/kg, po after 1 hr; assay type: functional; procedure, shortened: as §4

| Structure (SMILES) | Activity (Mus musculus [1]) | Activity (Mus musculus [2]) | Activity (Mus musculus [3]) | Activity (Mus musculus [4]) | Activity (Mus musculus [5]) | Activity (Mus musculus [6]) | minimal effective dose (Mus musculus [7]) [mg/kg] | MTC (Mus musculus [8]) [mg/kg] | minimal effective dose (Mus musculus [9]) [mg/kg] | minimal effective dose (Mus musculus [10]) [mg/kg] | minimal effective dose (Mus musculus [11]) [mg/kg] | Activity (Rattus norvegicus [12]) [%] | Activity (Rattus norvegicus [13]) [%] | Activity (Rattus norvegicus [14]) [%] | Activity (Rattus norvegicus [15]) [%] | Activity (Rattus norvegicus [16]) | Activity (Rattus norvegicus [17]) [%] |
| --- | --- | --- | --- | --- | --- | --- | --- | --- | --- | --- | --- | --- | --- | --- | --- | --- | --- |
| O=C(CN1C(=O)C2CCCCC2C1=O)N1CCN(c2cccc(Cl)c2)CC1 (configuration not stated) | inactive | Non-toxic | inactive | inactive | Non-toxic | inactive |  |  |  |  |  |  |  |  |  |  |  |
| O=C(CN1C(=O)c2ccccc2C1=O)N1CCN(c2cccc(C(F)(F)F)c2)CC1 |  | Non-toxic | inactive | inactive | Non-toxic | inactive | 100 |  |  |  |  |  |  |  |  |  |  |
| O=C(CN1C(=O)C2CCCCC2C1=O)N1CCOCC1 (configuration not stated) | inactive | Non-toxic | inactive |  |  | inactive |  | 300 | 300 |  |  |  |  |  |  |  |  |
| O=C(CN1C(=O)c2ccccc2C1=O)N1CCN(c2cccc(Cl)c2Cl)CC1 |  | Non-toxic | inactive | inactive | Non-toxic | inactive | 100 |  |  |  |  |  |  |  |  |  |  |
| O=C(CN1C(=O)c2ccccc2C1=O)N1CCN(c2ccccc2Cl)CC1 | inactive | Non-toxic |  | inactive | Non-toxic | inactive |  |  |  | 100 |  |  |  |  |  |  |  |
| O=C(CN1C(=O)c2ccccc2C1=O)N1CCN(c2ccccc2F)CC1 | inactive | Non-toxic |  | inactive | Non-toxic |  |  |  |  | 300 | 300 |  |  |  |  |  |  |
| O=C(CN1C(=O)C2C3C=CC(C3)C2C1=O)N1CCN(Cc2ccccc2)CC1 (configuration not stated) | inactive | Non-toxic | inactive | inactive | Non-toxic | inactive |  |  |  |  |  |  |  |  |  |  |  |
| O=C(CN1C(=O)C2CCCCC2C1=O)N1CCN(CCO)CC1 (configuration not stated) | inactive | Non-toxic | inactive | inactive | Non-toxic | inactive |  |  |  |  |  |  |  |  |  |  |  |
| O=C(CN1C(=O)c2ccccc2C1=O)N1CCN(c2ccc(Cl)cc2)CC1 |  | Non-toxic |  | inactive | Non-toxic | inactive | 100 |  |  | 100 |  | 0 | 0 | 50 | 0 | Non-toxic | 0 |
| CCC1(C)CC(=O)NC1=O (configuration not stated) [ETHOSUXIMIDE] | inactive | Non-toxic | inactive |  | Non-toxic |  |  |  | 300 |  | 100 |  |  |  |  |  |  |
| O=C(CN1C(=O)C2CCCCC2C1=O)N1CCN(c2cccc(C(F)(F)F)c2)CC1 (configuration not stated) | inactive | Non-toxic |  | inactive | Non-toxic | inactive |  |  |  | 100 |  |  |  |  |  |  |  |
| O=C(CN1C(=O)C2C3C=CC(C3)C2C1=O)N1CCN(c2cccc(Cl)c2)CC1 (configuration not stated) | inactive | Non-toxic | inactive | inactive | Non-toxic | inactive |  |  |  |  |  |  |  |  |  |  |  |
| O=C(CN1C(=O)C2C3C=CC(C3)C2C1=O)N1CCN(c2ccccc2F)CC1 (configuration not stated) | inactive | Non-toxic | inactive | inactive | Non-toxic | inactive |  |  |  |  |  |  |  |  |  |  |  |
| O=C(CN1C(=O)c2ccccc2C1=O)N1CCN(Cc2ccccc2)CC1 | inactive | Non-toxic | inactive | inactive | Non-toxic | inactive |  |  |  |  |  |  |  |  |  |  |  |
| O=C(CN1C(=O)C2CCCCC2C1=O)N1CCN(c2ccc(Cl)cc2)CC1 (configuration not stated) |  | Non-toxic | inactive | inactive | Non-toxic | inactive | 300 |  |  |  |  |  |  |  |  |  |  |
| O=C(CN1C(=O)C2C3C=CC(C3)C2C1=O)N1CCN(c2ccccc2)CC1 (configuration not stated) | inactive | Non-toxic | inactive | inactive | Non-toxic | inactive |  |  |  |  |  |  |  |  |  |  |  |
| O=C(CN1C(=O)c2ccccc2C1=O)N1CCN(c2ccccc2)CC1 | inactive | Non-toxic |  | inactive | Non-toxic | inactive |  |  |  | 100 |  |  |  |  |  |  |  |
| O=C(CN1C(=O)C2CCCCC2C1=O)N1CCN(Cc2ccccc2)CC1 (configuration not stated) | inactive | Non-toxic | inactive | inactive |  | inactive |  | 300 |  |  |  |  |  |  |  |  |  |
| O=C(CN1C(=O)c2ccccc2C1=O)N1CCN(CCO)CC1 | inactive | Non-toxic | inactive | inactive | Non-toxic | inactive |  |  |  |  |  |  |  |  |  |  |  |
| O=C(CN1C(=O)C2CCCCC2C1=O)N1CCN(c2ccccc2)CC1 (configuration not stated) | inactive | Non-toxic |  | inactive | Non-toxic | inactive |  |  |  | 300 |  |  |  |  |  |  |  |
| O=C(CN1C(=O)c2ccccc2C1=O)N1CCN(c2cccc(Cl)c2)CC1 | inactive | Non-toxic | inactive | inactive | Non-toxic | inactive |  |  |  |  |  |  |  |  |  |  |  |
